Legend:
[1] = molecular target: T1, 72 kDa type IV collagenase (Homo sapiens, UniProt P08253); settings: at 1 mM
Target sequence in this assay (P08253 110-660 limits assumed): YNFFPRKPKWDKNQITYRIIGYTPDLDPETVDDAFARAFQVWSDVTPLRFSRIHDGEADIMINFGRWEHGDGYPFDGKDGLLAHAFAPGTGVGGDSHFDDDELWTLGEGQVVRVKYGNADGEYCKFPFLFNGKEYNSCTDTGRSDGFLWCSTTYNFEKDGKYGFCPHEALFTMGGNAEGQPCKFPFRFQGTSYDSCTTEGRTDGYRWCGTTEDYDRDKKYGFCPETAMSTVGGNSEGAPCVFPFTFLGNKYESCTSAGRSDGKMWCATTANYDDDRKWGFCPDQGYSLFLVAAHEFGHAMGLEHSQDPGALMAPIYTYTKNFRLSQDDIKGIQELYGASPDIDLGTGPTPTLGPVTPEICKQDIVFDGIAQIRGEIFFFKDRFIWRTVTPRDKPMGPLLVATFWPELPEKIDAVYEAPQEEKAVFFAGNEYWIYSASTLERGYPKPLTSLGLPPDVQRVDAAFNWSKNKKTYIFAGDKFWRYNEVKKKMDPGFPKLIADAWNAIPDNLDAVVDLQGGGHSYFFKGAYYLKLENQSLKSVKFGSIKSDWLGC

[2] = molecular target: T1, 72 kDa type IV collagenase; experiment: Inhibition of human recombinant MMP2 after 30 mins
In short: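 Enzyme (1.16 U) preincubated 30 min at 37 °C with fragment in 50 mM HEPES, 10 mM CaCl2, 0.05% Brij-35, pH 7.5. Fluorogenic Mca peptide substrate (4 μM final) then added. Rate of fluorescence increase compared with no-inhibitor control (100%). Single-point 25 μM final for the 8-hydroxyquinoline sublibrary. IC50 fitted to dose-response curves from serial dilutions of DMSO stocks.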
Target sequence in this assay (P08253 whole entry): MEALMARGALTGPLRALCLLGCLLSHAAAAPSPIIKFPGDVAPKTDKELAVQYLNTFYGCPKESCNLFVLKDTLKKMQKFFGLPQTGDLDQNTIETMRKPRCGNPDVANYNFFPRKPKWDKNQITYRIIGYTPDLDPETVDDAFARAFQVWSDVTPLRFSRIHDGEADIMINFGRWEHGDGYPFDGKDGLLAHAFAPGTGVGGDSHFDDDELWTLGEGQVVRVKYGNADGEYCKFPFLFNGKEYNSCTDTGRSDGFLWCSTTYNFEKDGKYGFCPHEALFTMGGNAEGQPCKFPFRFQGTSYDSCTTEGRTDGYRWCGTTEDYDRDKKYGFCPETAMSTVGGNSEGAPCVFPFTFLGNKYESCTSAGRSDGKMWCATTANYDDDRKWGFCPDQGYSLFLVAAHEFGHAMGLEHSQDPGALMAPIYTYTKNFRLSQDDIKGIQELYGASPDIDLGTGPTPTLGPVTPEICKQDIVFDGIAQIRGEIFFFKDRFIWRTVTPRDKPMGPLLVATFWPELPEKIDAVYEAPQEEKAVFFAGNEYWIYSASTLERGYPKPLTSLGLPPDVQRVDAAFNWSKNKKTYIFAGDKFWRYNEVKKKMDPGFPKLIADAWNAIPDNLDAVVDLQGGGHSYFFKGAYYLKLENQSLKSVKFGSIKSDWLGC

[3] = molecular target: Stromelysin-1 (Homo sapiens) (UniProt P08254); settings: at 1 mM;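 note: recombinant enzyme, inhibition read after a 30 min incubation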
[4] = molecular target: T2, Lethal factor (Bacillus anthracis) (UniProt P15917); settings: at 1 mM
T2 sequence (whole entry): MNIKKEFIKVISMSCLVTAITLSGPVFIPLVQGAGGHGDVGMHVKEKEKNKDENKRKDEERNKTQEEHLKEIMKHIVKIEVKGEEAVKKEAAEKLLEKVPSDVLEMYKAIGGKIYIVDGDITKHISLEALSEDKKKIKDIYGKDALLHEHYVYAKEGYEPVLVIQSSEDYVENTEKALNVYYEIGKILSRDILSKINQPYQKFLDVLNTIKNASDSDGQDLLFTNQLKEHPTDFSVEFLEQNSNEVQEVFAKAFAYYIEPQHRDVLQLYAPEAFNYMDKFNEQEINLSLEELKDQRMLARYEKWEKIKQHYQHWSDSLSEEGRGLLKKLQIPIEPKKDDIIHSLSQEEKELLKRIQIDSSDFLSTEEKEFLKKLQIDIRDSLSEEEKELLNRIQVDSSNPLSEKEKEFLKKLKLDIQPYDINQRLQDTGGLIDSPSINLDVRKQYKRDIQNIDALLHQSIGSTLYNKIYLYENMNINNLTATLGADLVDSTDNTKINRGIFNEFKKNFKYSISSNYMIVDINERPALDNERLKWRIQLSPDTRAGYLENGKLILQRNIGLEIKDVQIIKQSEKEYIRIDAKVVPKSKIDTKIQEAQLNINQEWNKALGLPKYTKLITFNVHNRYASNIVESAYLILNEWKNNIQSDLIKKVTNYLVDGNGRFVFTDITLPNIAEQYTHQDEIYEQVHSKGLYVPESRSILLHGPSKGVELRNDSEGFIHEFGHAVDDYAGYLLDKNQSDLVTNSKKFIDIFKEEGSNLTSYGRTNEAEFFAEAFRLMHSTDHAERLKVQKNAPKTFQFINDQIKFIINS

[5] = molecular target: Neutrophil collagenase (Homo sapiens) (UniProt P22894); settings: at 1 mM;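 note: recombinant human MMP8 enzyme, percent inhibition read after 30 min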
[6] = molecular target: T3, Tyrosinase (Agaricus bisporus) (UniProt O42713); settings: at 1 mM;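 note: inhibition measured at 10 min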
T3 sequence (whole entry): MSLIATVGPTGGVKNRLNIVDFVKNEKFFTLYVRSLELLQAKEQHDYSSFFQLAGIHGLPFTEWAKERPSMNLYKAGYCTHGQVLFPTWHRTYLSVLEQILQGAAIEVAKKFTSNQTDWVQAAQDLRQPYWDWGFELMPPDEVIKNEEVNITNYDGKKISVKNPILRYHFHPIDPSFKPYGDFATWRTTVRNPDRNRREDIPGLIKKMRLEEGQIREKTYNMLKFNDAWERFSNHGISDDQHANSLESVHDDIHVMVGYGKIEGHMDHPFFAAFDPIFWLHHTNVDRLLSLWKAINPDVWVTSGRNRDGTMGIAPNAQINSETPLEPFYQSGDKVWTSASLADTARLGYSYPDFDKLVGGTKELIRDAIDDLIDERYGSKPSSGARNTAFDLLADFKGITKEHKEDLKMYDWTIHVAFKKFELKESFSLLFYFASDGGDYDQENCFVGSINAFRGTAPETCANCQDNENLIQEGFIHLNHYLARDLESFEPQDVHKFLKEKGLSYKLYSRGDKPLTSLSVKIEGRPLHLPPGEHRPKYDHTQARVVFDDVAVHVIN

[7] = molecular target: T4, Nitric oxide synthase, inducible (Mus musculus) (UniProt P29477); settings: at 1 mM;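 note: recombinant enzyme, activity read out colorimetrically after 40 min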
T4 sequence (whole entry): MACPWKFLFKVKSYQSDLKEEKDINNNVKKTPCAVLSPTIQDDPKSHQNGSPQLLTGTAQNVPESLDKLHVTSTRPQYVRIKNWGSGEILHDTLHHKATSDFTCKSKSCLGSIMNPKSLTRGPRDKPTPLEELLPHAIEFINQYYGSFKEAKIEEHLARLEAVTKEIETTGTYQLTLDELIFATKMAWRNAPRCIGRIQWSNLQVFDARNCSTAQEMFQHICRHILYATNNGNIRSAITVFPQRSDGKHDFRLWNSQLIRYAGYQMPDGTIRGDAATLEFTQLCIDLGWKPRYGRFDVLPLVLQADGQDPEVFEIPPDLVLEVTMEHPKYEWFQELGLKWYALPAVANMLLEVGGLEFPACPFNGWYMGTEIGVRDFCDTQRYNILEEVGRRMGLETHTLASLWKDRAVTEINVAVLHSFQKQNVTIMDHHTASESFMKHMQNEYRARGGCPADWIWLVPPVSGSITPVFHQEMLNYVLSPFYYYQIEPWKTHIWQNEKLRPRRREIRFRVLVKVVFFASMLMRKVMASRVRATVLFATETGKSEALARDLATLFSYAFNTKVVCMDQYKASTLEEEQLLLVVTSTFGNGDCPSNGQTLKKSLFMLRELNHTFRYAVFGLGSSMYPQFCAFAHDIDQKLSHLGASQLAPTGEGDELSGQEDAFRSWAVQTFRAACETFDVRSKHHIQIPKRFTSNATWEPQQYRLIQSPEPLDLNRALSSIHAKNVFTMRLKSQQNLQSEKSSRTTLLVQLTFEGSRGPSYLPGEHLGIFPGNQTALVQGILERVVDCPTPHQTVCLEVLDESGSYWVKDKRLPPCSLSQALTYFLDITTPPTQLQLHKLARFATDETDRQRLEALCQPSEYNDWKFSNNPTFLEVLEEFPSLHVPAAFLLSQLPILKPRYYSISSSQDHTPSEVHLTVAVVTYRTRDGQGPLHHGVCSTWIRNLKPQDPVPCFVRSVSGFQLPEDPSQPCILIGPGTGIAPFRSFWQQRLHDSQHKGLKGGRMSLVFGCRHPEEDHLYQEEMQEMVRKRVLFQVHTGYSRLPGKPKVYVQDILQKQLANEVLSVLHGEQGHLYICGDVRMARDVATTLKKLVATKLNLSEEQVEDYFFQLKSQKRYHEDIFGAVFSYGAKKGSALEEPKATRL

[8] = molecular target: T5, Interstitial collagenase (Homo sapiens) (UniProt P03956); settings: at 1 mM;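 note: recombinant human enzyme, with inhibition measured after 30 min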
T5 sequence (whole entry): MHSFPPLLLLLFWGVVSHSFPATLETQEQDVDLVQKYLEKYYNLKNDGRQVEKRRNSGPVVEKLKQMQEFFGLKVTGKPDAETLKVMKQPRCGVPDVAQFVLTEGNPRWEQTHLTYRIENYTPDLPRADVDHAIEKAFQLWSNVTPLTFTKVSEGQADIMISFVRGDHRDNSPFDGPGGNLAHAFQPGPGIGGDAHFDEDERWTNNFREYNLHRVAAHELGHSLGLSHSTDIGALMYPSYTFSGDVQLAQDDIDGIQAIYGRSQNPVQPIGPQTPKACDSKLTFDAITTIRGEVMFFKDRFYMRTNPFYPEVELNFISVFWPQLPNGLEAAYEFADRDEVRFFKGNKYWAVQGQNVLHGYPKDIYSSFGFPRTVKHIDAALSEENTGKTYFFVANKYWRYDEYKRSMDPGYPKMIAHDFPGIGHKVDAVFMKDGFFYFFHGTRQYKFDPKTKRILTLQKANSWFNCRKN

[9] = molecular target: T6, Polyunsaturated fatty acid 5-lipoxygenase (Homo sapiens) (UniProt P09917); experiment: Inhibition of human recombinant 5-lipoxygenase at 1 mM after 10 mins by fluorescence assay
T6 sequence (whole entry): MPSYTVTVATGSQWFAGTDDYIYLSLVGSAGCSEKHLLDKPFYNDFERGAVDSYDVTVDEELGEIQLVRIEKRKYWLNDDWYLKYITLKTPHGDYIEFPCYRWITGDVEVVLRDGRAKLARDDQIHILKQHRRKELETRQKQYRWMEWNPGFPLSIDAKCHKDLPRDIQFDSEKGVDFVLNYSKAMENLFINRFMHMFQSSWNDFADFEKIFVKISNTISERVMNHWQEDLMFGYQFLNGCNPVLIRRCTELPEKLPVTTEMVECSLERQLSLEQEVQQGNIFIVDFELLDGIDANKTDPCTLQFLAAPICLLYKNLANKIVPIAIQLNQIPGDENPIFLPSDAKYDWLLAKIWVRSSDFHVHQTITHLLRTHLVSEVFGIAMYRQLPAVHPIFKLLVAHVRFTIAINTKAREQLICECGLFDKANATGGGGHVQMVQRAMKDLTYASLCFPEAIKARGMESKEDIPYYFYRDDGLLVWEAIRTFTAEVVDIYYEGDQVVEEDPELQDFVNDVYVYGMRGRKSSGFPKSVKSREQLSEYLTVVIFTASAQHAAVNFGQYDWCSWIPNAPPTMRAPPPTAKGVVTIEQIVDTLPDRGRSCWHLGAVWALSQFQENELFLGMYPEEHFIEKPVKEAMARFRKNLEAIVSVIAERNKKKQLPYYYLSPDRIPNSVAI

[10] = molecular target: Matrix metalloproteinase-9 (Homo sapiens) (UniProt P14780); settings: at 1 mM;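 note: recombinant human MMP9, activity read after 30 min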
Chain of Matrix metalloproteinase-9 (Homo sapiens) (P14780 whole entry): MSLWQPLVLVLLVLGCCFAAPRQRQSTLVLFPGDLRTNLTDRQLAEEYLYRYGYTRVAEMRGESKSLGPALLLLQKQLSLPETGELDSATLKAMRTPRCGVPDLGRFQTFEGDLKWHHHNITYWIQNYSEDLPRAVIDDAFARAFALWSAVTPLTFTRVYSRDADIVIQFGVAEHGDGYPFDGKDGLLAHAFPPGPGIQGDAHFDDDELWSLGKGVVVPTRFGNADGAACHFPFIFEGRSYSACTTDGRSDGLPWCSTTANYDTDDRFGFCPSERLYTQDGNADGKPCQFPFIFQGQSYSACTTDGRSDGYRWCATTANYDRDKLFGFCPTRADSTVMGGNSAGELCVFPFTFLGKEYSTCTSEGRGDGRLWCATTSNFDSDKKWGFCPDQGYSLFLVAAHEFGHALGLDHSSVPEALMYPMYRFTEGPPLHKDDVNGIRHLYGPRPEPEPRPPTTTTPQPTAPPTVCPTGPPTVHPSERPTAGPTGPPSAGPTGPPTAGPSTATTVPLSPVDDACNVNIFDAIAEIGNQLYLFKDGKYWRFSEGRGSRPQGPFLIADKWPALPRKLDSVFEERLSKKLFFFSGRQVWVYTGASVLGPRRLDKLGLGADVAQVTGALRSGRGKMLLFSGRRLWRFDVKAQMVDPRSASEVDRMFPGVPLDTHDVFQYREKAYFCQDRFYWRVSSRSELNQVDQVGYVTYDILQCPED

Chain of Stromelysin-1 (Homo sapiens) (P08254 100-477 limits assumed): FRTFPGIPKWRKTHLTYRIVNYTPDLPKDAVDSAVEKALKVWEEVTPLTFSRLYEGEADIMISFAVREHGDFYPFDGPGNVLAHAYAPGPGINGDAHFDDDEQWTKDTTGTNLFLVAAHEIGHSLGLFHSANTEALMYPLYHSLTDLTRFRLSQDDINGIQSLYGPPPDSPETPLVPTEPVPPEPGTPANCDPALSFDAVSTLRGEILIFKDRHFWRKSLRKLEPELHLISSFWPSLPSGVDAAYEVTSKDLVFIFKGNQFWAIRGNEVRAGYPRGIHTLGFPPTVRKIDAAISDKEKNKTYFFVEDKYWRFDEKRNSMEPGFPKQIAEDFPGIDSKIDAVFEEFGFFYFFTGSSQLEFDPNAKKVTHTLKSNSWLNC
Chain of Neutrophil collagenase (Homo sapiens) (P22894 101-467 limits assumed): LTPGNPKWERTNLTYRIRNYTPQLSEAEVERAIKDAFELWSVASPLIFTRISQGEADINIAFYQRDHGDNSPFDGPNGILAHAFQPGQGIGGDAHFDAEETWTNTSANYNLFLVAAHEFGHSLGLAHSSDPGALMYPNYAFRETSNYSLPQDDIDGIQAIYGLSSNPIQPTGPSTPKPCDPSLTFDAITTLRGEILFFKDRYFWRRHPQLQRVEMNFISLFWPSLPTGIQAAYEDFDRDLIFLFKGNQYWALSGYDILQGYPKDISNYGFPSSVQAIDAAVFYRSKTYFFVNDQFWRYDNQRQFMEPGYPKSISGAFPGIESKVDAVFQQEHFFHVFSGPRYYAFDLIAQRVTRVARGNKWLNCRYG

Structure (SMILES) | inhibition [1] | IC50 [2] | inhibition [3] | inhibition [4] | inhibition [5] | inhibition [6] | inhibition [7] | inhibition [8] | inhibition [9] | inhibition [10]
CC(=O)NO [ACETOHYDROXAMIC ACID] | 4% | 15 mM | 5% | 25% | 5% | -2% | 4% | 10% | – | –
CC(=O)C(Cl)C(C)=O | -9% | – | -6% | 9% | -7% | 86% | 80% | 11% | 52% | –
Cc1ccc(C(=O)O)c(O)c1 | – | – | -1% | 11% | 16% | 97% | 15% | 8% | 17% | 10%
O=C(O)c1cccnc1C(=O)O | – | – | – | 49% | 14% | 98% | 5% | 4% | 30% | -8%
Oc1cccnc1O | – | – | -7% | – | 7% | -9% | 0% | 8% | 90% | 21%
O=C(O)c1cccc(O)n1 | – | – | 0% | 81% | 20% | 95% | 6% | 16% | 38% | 16%
Cc1nc(O)cc(O)n1 | 2% | – | 22% | – | 14% | 12% | 1% | 14% | 62% | 4%
O=C(O)c1ccc[nH]1 | 1% | – | -8% | 11% | – | 69% | 7% | 8% | 48% | –
O=c1[nH]ccc(=S)[nH]1 | – | 0.121 mM | – | – | – | – | – | – | – | –
CC(=O)CC(C)=O | -5% | – | -4% | 5% | -6% | 77% | -6% | 10% | 42% | –
O=C(O)c1cccc2cccnc12 | 25% | – | 77% | – | 38% | -2% | 11% | 36% | 23% | 31%
Cc1cccc(C(=O)O)n1 | – | – | 48% | 47% | 3% | 25% | 8% | -9% | 21% | -6%
O=C(O)c1nc(Cl)ccc1Cl | 0% | – | 0% | – | 18% | 96% | 20% | 12% | 27% | 18%
CCC(C(C)=O)C(C)=O | – | – | 6% | 4% | 3% | 85% | -1% | 7% | 62% | 1%
O=C(O)c1c(O)cccc1O | -6% | – | -4% | 15% | -5% | 95% | 17% | 0% | 38% | –
Oc1ccccc1O | 10% | – | 1% | 47% | 31% | – | 28% | 25% | 89% | 10%
